# Screening results: PubChem, several laboratories
# In the library only some 3.5% were active in any assay of this set; here they are far more common.
# pPAFAH FP inh: pPAFAH (human) enzyme inhibition. Q13093. inhibition, % at 3.39 µM. 1.5% of 330,000 active. recombinant pPAFAH, FP-rhodamine probe fluorescence polarization;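 active = inhibition above the mean inhibition across the screen plus 3 SD, cut at about 25% in these data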;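 also: inhibitors block binding of the rhodamine activity-based probe so polarization drops; 0% = enzyme with DMSO and 100% = wells lacking pPAFAH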
# PAFAH2 FP inh: inhibitors of human PAFAH2. recombinant PAFAH2, FP-rhodamine activity probe, fluorescence polarization. inhibition, % at 3.39 µM. 0.99% of 340,000 active. AID 492956;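 active = inhibition above the mean over all tested compounds plus 3 SD, cut at about 30% in these data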;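 also: inhibitors block probe labeling of enzyme so polarization drops; 0% = enzyme with DMSO and 100% = wells lacking PAFAH2 protein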
# PAFAH1B2 FP inh: blocks human PAF acetylhydrolase 1b catalytic subunit 2 | AID 492953 | 1.2% of 340,000 active | recombinant PAFAH1B2, FP-rhodamine activity probe, fluorescence polarization | inhibition, % at 3.39 µM;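 active = inhibition above the mean of all tested compounds plus 3 SD, cut at about 24% in these data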;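 also: 0% = enzyme with DMSO and 100% = wells lacking PAFAH1B2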
# Target sequence (P68402 whole entry, looked up): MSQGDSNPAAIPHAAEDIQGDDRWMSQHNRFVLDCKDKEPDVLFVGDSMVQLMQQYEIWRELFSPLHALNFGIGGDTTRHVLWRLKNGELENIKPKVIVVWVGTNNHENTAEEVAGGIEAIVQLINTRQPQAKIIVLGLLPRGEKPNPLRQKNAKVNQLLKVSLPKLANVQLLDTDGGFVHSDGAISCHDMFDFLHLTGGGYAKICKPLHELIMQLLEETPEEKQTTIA
# Apaf1 inhib: inhibitors of human Apaf-1 apoptosome | AID 489030 | 0.71% of 330,000 active | inhibition, % at 20 µM | reconstituted apoptosome caspase-3 activity, DEVD-Rh110 fluorescence; active = inhibition of at least 40% at 20 µM;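 also: plate controls were DMSO wells for no effect and DEVD-CHO caspase inhibitor wells for full effect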
#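 Material: reconstituted apoptosome with Apaf-1, cytochrome c, caspase-9, procaspase-3, dATP; medium: pH 7.5 Hepes buffer with CHAPS, BSA, DTT; also added: cytochrome c and DEVD-Rh110 substrate; timing: 30 min plus 50 min, RT; signal: Rh110 fluorescence intensity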
# PREPL inhibitor: human PREPL enzyme inhibition. recombinant PREPL, fluorescence polarization activity-based probe. inhibition, % at 5.96 µM. 0.68% of 320,000 active. AID 2751; in the data active = inhibition above about 43%;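 also: 0% = enzyme with DMSO and 100% = wells lacking enzyme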
# PAFAH1B3 FP inh: blocks human PAF acetylhydrolase 1B catalytic subunit 3 | Q15102 | inhibition, % at 3.39 µM | 0.28% of 340,000 active | recombinant PAFAH1B3, FP-rhodamine probe, fluorescence polarization;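 active = inhibition above the screen-wide average of all tested compounds plus 3 SD, cut at about 25% in these data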;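 also: 0% = enzyme with DMSO only and 100% = wells lacking PAFAH1B3 protein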
# Target sequence (Q15102 whole entry, looked up): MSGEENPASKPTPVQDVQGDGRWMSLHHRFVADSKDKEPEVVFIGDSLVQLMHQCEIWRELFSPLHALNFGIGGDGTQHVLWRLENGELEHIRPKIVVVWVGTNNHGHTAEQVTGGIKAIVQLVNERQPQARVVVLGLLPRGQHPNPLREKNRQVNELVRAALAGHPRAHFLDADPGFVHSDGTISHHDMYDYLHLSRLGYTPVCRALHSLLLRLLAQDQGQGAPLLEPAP
# pPAFAH confirm: confirmation of human plasma PAF acetylhydrolase (pPAFAH) inhibitors. shares compounds with pPAFAH FP inh. recombinant pPAFAH, FP-Rh probe fluorescence polarization. inhibition, % at 3.39 µM. 72% of 2,300 active. AID 463230;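 active = mean inhibition of the triplicate above the hit cutoff set for the earlier primary screen, cut at about 25% in these data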;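 also: 0% = enzyme with DMSO and 100% = wells lacking pPAFAH enzyme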
# * = called active by the depositor; nt = no result shown.
SMILES,pPAFAH FP inh,PAFAH2 FP inh,PAFAH1B2 FP inh,Apaf1 inhib,PREPL inhibitor,PAFAH1B3 FP inh,pPAFAH confirm
CC(C)=CCc1c(O)c(CC=C(C)C)c2c(c1O)-c1cc(O)c(O)cc1CC2,76.4*,nt,nt,18.8,3.1,nt,56.2*
O=C(Nc1ccc(OCC(=O)N2CCOCC2)cc1)c1cccc(Cl)c1,4.9,0.1,1.0,-10.4,-1.8,1.2,nt
CN(C)/C=C1/Sc2ccccc2C1=O,0.8,-12.5,5.9,4.3,21.6,-8.1,nt
CC(C(=O)NC(C)(C)C)N1C(=O)c2cccc3cccc(c23)C1=O (centres undefined),4.2,14.8,8.0,-4.8,4.3,7.2,nt
O=C(CN1C(=O)/C(=C/c2ccco2)SC1=S)NC1CCS(=O)(=O)C1 (centres undefined),38.4*,19.6,3.5,10.7,-14.2,16.0,1.0
CCCCOc1[nH]c2nc(-c3ccco3)n(Cc3ccco3)c(=N)c2c1C#N,57.4*,29.1,11.9,24.2,25.0,-2.7,14.9
O=c1cc(-c2ccccc2)oc2cccc(O)c12,nt,-4.8,2.4,nt,nt,4.2,nt
CN(c1ccc(OCC(=O)NC2CCC(O)CC2)cc1)S(=O)(=O)c1ccc(Cl)cc1 (centres undefined),36.9*,-4.1,4.6,-3.7,4.8,10.2,-1.8
CC(C)CCC(C)NC(=O)CN1C(=O)NC(C)(c2ccc3ccccc3c2)C1=O (centres undefined),8.6,0.3,2.9,13.3,-1.9,2.8,nt
Cc1ccc(CNC(=O)c2ccccc2-n2cnnn2)cc1,-3.5,5.7,3.6,-3.0,-1.9,-0.3,nt
Cc1nnc(NC(=O)c2sc3nc(-c4cccs4)cc(C(F)(F)F)c3c2N)s1,69.7*,14.7,1.7,-10.4,11.1,11.2,73.1*
Cc1cccc(C)c1NC(=O)CN(C)C(=O)c1cc(S(=O)(=O)N(C)C)ccc1N1CCCC1,35.3*,2.0,-2.8,8.1,5.1,7.4,3.8
CNC(=O)/C(C#N)=C/c1c(N2CCN(c3ccccc3)CC2)nc2c(C)cccn2c1=O,3.1,-9.9,-4.0,10.7,16.4,7.8,nt
CCOc1ccc(NC(=O)CN2C(=O)NC(C)(c3ccc(OC(F)F)cc3)C2=O)cc1 (centres undefined),-4.4,0.2,3.1,9.5,-4.5,12.6,nt
Oc1ccc(C2C[C@H]3CC[C@@H]2C3)cc1O (some centres undefined),51.8*,7.0,75.1*,20.5,4.7,13.6,32.1*
CN(C(=O)NC1CC(=O)N(c2ccc3c(c2)OCCO3)C1)c1ccccc1 (centres undefined),-1.5,6.5,-1.5,-1.6,-9.4,3.2,nt
Cc1cc(/C=C2\SC(=S)NC2=O)c(C)n1C,38.8*,23.4,7.2,-13.6,0.3,16.9,7.3
CCNc1ccc2noc3c2c1C(=O)c1ccccc1-3,105.6*,114.0*,113.9*,8.2,107.1*,103.8*,99.1*
O=C1CC(N(O)c2ccccc2)C(=O)N1c1ccc(Cl)c(Cl)c1 (centres undefined),49.1*,1.1,-2.6,14.4,39.5,4.2,4.9
Cc1ccc(S(=O)(=O)Nc2nnc(CC(C)(C)C)s2)cc1,0.1,0.5,5.1,5.4,-3.2,3.3,nt
Cn1c(N)c(N=Nc2ccc(S(N)(=O)=O)cc2)c(=O)n(C)c1=O,-4.7,-4.1,11.3,5.4,12.3,6.9,nt
CCC(C)n1c(C)cc(=O)n1C(C)CC (centres undefined),nt,5.9,3.4,nt,nt,11.1,nt
O=C(CCNC(=O)c1ccc([N+](=O)[O-])cc1)Nc1ccc(S(=O)(=O)N2CCOCC2)cc1,2.7,1.3,0.1,3.9,-6.6,2.2,nt
CC(NC(=O)c1ccccc1)C(=O)NC1CCCc2ccccc21 (centres undefined),nt,4.6,1.1,11.7,nt,10.8,nt
COc1cccc(=O)c2c(C)n(-c3ccc(C(=O)O)cc3)c(C)c12,36.9*,10.0,1.9,6.8,12.9,6.3,0.8
Cc1c(Br)c(O)c(Br)c2sc(=O)oc12,83.7*,-0.9,7.0,19.5,11.2,14.4,24.0
O=C(c1coc(=O)c(Br)c1)N1CCCc2ccccc21,43.4*,26.6,6.7,1.6,32.8,7.2,5.9
